Results published in article PMC5193105 (Proteins, 2016).
Each block holds one compound with its values, some of them ahead of it.

Columns and labels:
[1] = target: wildtype hPFKFB2 (Homo sapiens, UniProt O60825); test: 2-kinase inhibition assay; type: biochemical; details: wild-type; for Ki: Citrate Kis
In short: (§1)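 His-tagged enzyme was expressed in E. coli BL21 C41(DE3) and purified by Ni-NTA then SP Sepharose. Step 1 used 130 nM enzyme in 20 mM TES pH 8.0, 1 mM DTT, 2 mM MgCl2 and 0.5% tween, with varied citrate, ATP and Fru-6-P (fixed substrate 250 μM), for 10 min at 25°C. Reactions were KOH-stopped and neutralized. Fru-2,6-P2 was read by PPi-PFK/aldolase/TPI/[…] coupling as A340 over 30 min. Constants came from non-linear regression.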

[2] = target: hPFKFB2 Y428A mutant (Homo sapiens, UniProt O60825, Y428A); test: 2-kinase inhibition assay; type: biochemical; details: for Ki: Citrate Kis
In short: as §1

[3] = variable substrate ATP, fixed substrate F6P 250μM
[4] = Y428A, variable substrate ATP, fixed substrate F6P 250μM

Sequence of wildtype hPFKFB2 (O60825 whole entry): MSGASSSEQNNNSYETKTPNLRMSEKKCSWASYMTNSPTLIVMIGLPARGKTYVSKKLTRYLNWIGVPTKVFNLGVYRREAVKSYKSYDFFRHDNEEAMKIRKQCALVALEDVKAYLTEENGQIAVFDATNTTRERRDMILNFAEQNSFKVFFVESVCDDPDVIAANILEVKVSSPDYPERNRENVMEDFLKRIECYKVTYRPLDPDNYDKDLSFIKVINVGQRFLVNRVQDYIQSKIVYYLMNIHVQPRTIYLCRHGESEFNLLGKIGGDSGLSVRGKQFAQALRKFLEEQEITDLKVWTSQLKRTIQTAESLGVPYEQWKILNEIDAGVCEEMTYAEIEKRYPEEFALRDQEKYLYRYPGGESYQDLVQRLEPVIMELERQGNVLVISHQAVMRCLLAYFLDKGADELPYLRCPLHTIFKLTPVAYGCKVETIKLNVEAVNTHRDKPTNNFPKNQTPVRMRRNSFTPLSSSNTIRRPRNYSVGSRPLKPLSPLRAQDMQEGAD
Sequence of hPFKFB2 Y428A mutant (O60825 whole entry Y428A): as the sequence (O60825 whole entry) above, with Y428A counted along it

SMILES: Nc1ncnc2c1ncn2[C@@H]1O[C@H](COP(=O)(O)OP(=O)(O)OP(=O)(O)O)[C@@H](O)[C@H]1O [ATP]
KmATP [1]: 38.8 ± 5.3 µM
KmATP ([2]; Y428A): 40.7 ± 4.2 µM

Ki [1, 3]: 50.2 µM
Ki ([1]; variable substrate F6P, fixed substrate ATP 250μM): 80.3 ± 6.5 µM
Citrate Kii [1, 3]: 58.75 ± 9.9 µM
inhibition mechanism (in words) ([1]; versus ATP): non-competitive inhibitor
inhibition mechanism (in words) ([1]; versus F6P): competitive inhibitor
Ki [2, 4]: 2.43 ± 1 µM
Ki ([2]; Y428A, variable substrate F6P, fixed substrate ATP 250μM): 67.3 ± 4.2 µM
increase in affinity for the inhibitor, Y428A versus wild-type ([2]; Kis with ATP as variable substrate, from 50.2 μM to 2.4 μM): 20 fold
Citrate Kii [2, 4]: 3.05 ± 1.4 µM
SMILES: O=C(O)CC(O)(CC(=O)O)C(=O)O [Citrate]

KmF6P [1]: 80.3 ± 7.6 µM
KmF6P ([2]; Y428A): 13.8 ± 4.3 µM
increase in affinity for Fru-6-P, Y428A versus wild-type ([2]; from Km values): 6 fold
SMILES: O=C(CO)[C@@H](O)[C@H](O)[C@H](O)COP(=O)(O)O [F6P, fructose-6-phosphate]
